The text below walks through data of ChEMBL document CHEMBL4364301 (Eur J Med Chem, 2019).

What all share (type): functional
In one assay the test system is VCaP. Put plainly: Antiproliferative activity against human VCaP cells assessed as reduction in cell growth incubated for 96 hrs by propidium iodide based 2D monolayer assay. In outline:
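VCaP cells in RPMI 1640 with 10% FCS at 37 °C, 5% CO2, seeded 4,000–20,000 cells/well and left 24 h before dosing. Compounds from DMSO stocks were diluted in half-log steps in medium, 10 concentrations 0.0032–100 μM, triplicate wells, max 0.3% DMSO. After 96 h, cells were washed, stained with 7 μg/ml propidium iodide plus 0.1% Triton X-100 for 1–2 h at room temperature, and fluorescence read at ex 530/em 620 nm.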

A further assay deals with LNCaP. In words: Antiproliferative activity against human LNCAP cells assessed as reduction in cell growth incubated for 96 hrs by propidium iodide based 2D monolayer assay. In outline:
(§1)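 After 24 h recovery, compound in medium or medium alone (control wells) was added at 10 half-log concentrations from 0.0032 to 100 µM, in triplicate, with at most 0.3% DMSO. After 96 h, wells were PBS-washed, stained with 7 µg/ml PI and 0.1% Triton X-100, and fluorescence read at 530/620 nm. IC50 came from a 4-parameter fit, geometric mean.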

Another assay deals with CWR22R. In words: Antiproliferative activity against human 22Rv1 cells assessed as reduction in cell growth incubated for 96 hrs by propidium iodide based 2D monolayer assay. To be noted: 22Rv1, 96 h. In short, it runs like this:
as §1

In a further assay the test system is DU-145. In words: Antiproliferative activity against human DU145 cells assessed as reduction in cell growth incubated for 96 hrs by propidium iodide based 2D monolayer assay. The note with it: DU-145, 96 h. In outline: as §1

As for `CC(O)(COc1ccc(C#N)cc1)C(=O)Nc1cccc(S(F)(F)(F)(F)F)c1` (racemic), the IC50 was determined as 26.6 µM in the assay on VCaP, 30 µM in the assay on LNCaP, 32.5 µM in the assay with CWR22R and 42.6 µM in the assay with DU-145.
For `CC(O)(COc1cccc(OC(F)(F)F)c1)C(=O)Nc1ccc(S(F)(F)(F)(F)F)cc1` (racemic) the same measures were 18.3 µM, 11 µM, 17.3 µM and 18.4 µM.
For `CC(O)(COc1cccc(OC(F)(F)F)c1)C(=O)Nc1cccc(S(F)(F)(F)(F)F)c1` (racemic), in that order: 28.6 µM, 15.2 µM, 18.8 µM and 30.1 µM.
With `CC(O)(COc1ccc(S(F)(F)(F)(F)F)cc1)C(=O)Nc1ccc(C#N)cc1C(F)(F)F` (racemic), the IC50 stood at 25.5 µM in the assay with VCaP, 12.3 µM with LNCaP, 14.7 µM in the assay on CWR22R and 16 µM in the assay with DU-145.
For the compound `CC(O)(CSc1ccc(OC(F)(F)F)cc1)C(=O)Nc1cccc(S(F)(F)(F)(F)F)c1` (racemic), the IC50 amounted to 28.5 µM with VCaP, 10.3 µM in the assay with LNCaP, 17 µM in the assay on CWR22R and 24.7 µM with DU-145.
Regarding `CC(O)(CSc1ccccc1OC(F)(F)F)C(=O)Nc1cccc(S(F)(F)(F)(F)F)c1` (racemic), the IC50 in the assay on VCaP amounted to 12.6 µM; with LNCaP it was 10 µM; in the assay with CWR22R it was 13.9 µM; with DU-145, 17.5 µM.
Regarding `CC(O)(COc1ccc(S(F)(F)(F)(F)F)cc1)C(=O)Nc1ccc(S(F)(F)(F)(F)F)cc1` (racemic), the IC50 in the assay on VCaP turned out to be 9.3 µM; with LNCaP, 9.8 µM; with CWR22R, 13 µM; in the assay with DU-145 it was 24.9 µM.
Take `CC(O)(COc1ccc(S(F)(F)(F)(F)F)cc1)C(=O)Nc1ccc([N+](=O)[O-])c(C(F)(F)F)c1` (racemic): the IC50 in the assay on VCaP amounted to 100 µM; in the assay on LNCaP, 100 µM; in the assay with CWR22R it was 14.1 µM; with DU-145 it was 21.2 µM.
Regarding `CC(O)(COc1ccc(S(F)(F)(F)(F)F)cc1)C(=O)Nc1ccc([N+](=O)[O-])cc1C(F)(F)F` (racemic), the IC50 was 26.1 µM in the assay with VCaP, 14.8 µM in the assay with LNCaP, 17.1 µM with CWR22R and 15.4 µM in the assay on DU-145.
For `CC(O)(COc1cccc(S(F)(F)(F)(F)F)c1)C(=O)Nc1ccc([N+](=O)[O-])cc1C(F)(F)F` (racemic), in that order: 20.3 µM, 12.1 µM, 15.5 µM and 18 µM.
As for `CC(O)(COc1ccc(OC(F)(F)F)cc1)C(=O)Nc1ccc(S(F)(F)(F)(F)F)cc1` (racemic), the IC50 was 12.8 µM in the assay on VCaP, 18.6 µM with LNCaP, 27.9 µM in the assay with CWR22R and 24.8 µM in the assay with DU-145.
Consider `CC(O)(COc1ccc(S(F)(F)(F)(F)F)cc1)C(=O)Nc1ccc(C#N)c(C(F)(F)F)c1` (racemic), for which the IC50 in the assay on VCaP was found to be 30.1 µM; with LNCaP, 11.5 µM; with CWR22R, 28.2 µM; with DU-145 it was 25.5 µM.
For `CC(O)(COc1cccc(C(F)(F)F)c1)C(=O)Nc1cccc(S(F)(F)(F)(F)F)c1` (racemic), in that order: 22.5 µM, 28.8 µM, 28.9 µM and 31.7 µM.
For `CC(O)(COc1cccc(S(F)(F)(F)(F)F)c1)C(=O)Nc1ccc(S(F)(F)(F)(F)F)cc1` (racemic), in that order: 11.4 µM, 12 µM, 17.6 µM and 29.6 µM.
As for `CC(O)(COc1ccc(S(F)(F)(F)(F)F)cc1)C(=O)Nc1cccc(S(F)(F)(F)(F)F)c1` (racemic), the IC50 in the assay on VCaP is 8 µM; in the assay with LNCaP it was 8 µM; in the assay on CWR22R it was 10.2 µM; in the assay with DU-145, 12.8 µM.
Regarding `CC(O)(COc1ccccc1OC(F)(F)F)C(=O)Nc1ccc(S(F)(F)(F)(F)F)cc1` (racemic), the IC50 turned out to be 9.7 µM with VCaP, 8.9 µM with LNCaP, 7.3 µM with CWR22R and 16.8 µM with DU-145.
In the case of `CC(O)(COc1ccc(C#N)cc1)C(=O)Nc1ccc(S(F)(F)(F)(F)F)cc1` (racemic), the IC50 came to 100 µM with VCaP, 100 µM in the assay on LNCaP, 26.1 µM in the assay on CWR22R and 32.2 µM in the assay on DU-145.
As for `CC(O)(COc1cccc(S(F)(F)(F)(F)F)c1)C(=O)Nc1ccc(C#N)c(C(F)(F)F)c1` (racemic), the IC50 in the assay on VCaP stood at 8 µM; in the assay on LNCaP, 9.8 µM; with CWR22R, 10.7 µM; in the assay on DU-145, 16 µM.
As to `CC(O)(COc1ccccc1C(F)(F)F)C(=O)Nc1cccc(S(F)(F)(F)(F)F)c1` (racemic), the IC50 in the assay on VCaP is 36.7 µM; in the assay on LNCaP, 26.3 µM; in the assay with CWR22R, 34.9 µM; in the assay on DU-145, 52.2 µM.
For `CC(O)(COc1cccc(C(F)(F)F)c1)C(=O)Nc1ccc(S(F)(F)(F)(F)F)cc1` (racemic), the IC50 in the assay on VCaP came out at 24.7 µM; in the assay with LNCaP, 24.7 µM; in the assay on CWR22R it was 14.6 µM; in the assay with DU-145, 21.9 µM.
As to `CC(O)(CSc1cccc(OC(F)(F)F)c1)C(=O)Nc1cccc(S(F)(F)(F)(F)F)c1` (racemic), the IC50 in the assay with VCaP turned out to be 17.5 µM; in the assay on LNCaP, 10.9 µM; in the assay with CWR22R, 18.7 µM; in the assay on DU-145, 25 µM.
`CC(O)(COc1ccc(OC(F)(F)F)cc1)C(=O)Nc1cccc(S(F)(F)(F)(F)F)c1` (racemic): the IC50 with VCaP is 20.2 µM; with LNCaP it was 12.7 µM; in the assay with CWR22R it was 12.9 µM; with DU-145, 19.1 µM.
For `CC(O)(COc1ccc(C(F)(F)F)cc1)C(=O)Nc1cccc(S(F)(F)(F)(F)F)c1` (racemic), in that order: 13.3 µM, 9.6 µM, 3.6 µM and 13.6 µM.
In the case of `CC(O)(COc1ccc(C#N)c(F)c1)C(=O)Nc1ccc(S(F)(F)(F)(F)F)cc1` (racemic), the IC50 with VCaP is 100 µM; with LNCaP it was 100 µM; in the assay with CWR22R it was 24.3 µM; in the assay on DU-145, 30.4 µM.
`CC(O)(COc1cccc(S(F)(F)(F)(F)F)c1)C(=O)Nc1cccc(S(F)(F)(F)(F)F)c1` (racemic): the IC50 in the assay on VCaP is 26.7 µM; in the assay on LNCaP, 10.9 µM; in the assay with CWR22R it was 27.3 µM; with DU-145, 30.7 µM.
For `CC(O)(COc1cccc(S(F)(F)(F)(F)F)c1)C(=O)Nc1ccc(C#N)cc1C(F)(F)F` (racemic), the IC50 with VCaP came to 10.3 µM; in the assay with LNCaP, 9.9 µM; in the assay with CWR22R, 11.6 µM; with DU-145 it was 16.3 µM.
For `CC(O)(COc1ccccc1OC(F)(F)F)C(=O)Nc1cccc(S(F)(F)(F)(F)F)c1` (racemic), in that order: 27.7 µM, 16.1 µM, 30 µM and 38.1 µM.
For the compound `CC(O)(COc1ccc(C#N)cc1C(F)(F)F)C(=O)Nc1ccc(S(F)(F)(F)(F)F)cc1` (racemic), the IC50 with VCaP was 100 µM; in the assay with LNCaP it was 100 µM; in the assay on CWR22R, 13.8 µM; in the assay on DU-145, 21.2 µM.

By IC50 is commonly meant the concentration at which inhibition is half-maximal.
